Experimental data collected from several papers.
Protocols differ between the studies behind these lines.
Matrix: plasma

CNC(=O)c1cc(OC)cc2c(N3CCc4c(cc(Cn5ccnc5)cc4-c4cn(C)nc4C(F)(F)F)C3=O)ccnc12
Vd (male CD-1 mouse; intravenous; 3 mg/kg): 0.4 L/kg

COc1nc(-c2cc(C)c(N[C@@H](C)c3c(F)cc(F)cc3F)nn2)ccc1-n1cnc(C)c1
Vd (male CD-1 mouse; intravenous; 1 mg/kg; single dose): 1.52 L/kg

CCNc1nc2c(c(N3CC(=O)Nc4cc(OC)ccc43)n1)CCC2
Vd (female C57BL/6 mouse; intravenous; 4 mg/kg; single dose): 4.7 L/kg

CNCCN(C)c1cc(C#N)cc(CCc2cc(C)cc(N)n2)c1
Vd (male BALB/c mouse; intravenous; 2 mg/kg): 14.8 L/kg

CC(C)(C)c1ccc(O)c(CN(Cc2cc(C(C)(C)C)ccc2O)C2CCC(NC(N)=O)CC2)c1 (centres unmarked)
Vd (male C57BL/6 mouse; intraperitoneal; 25 mg/kg; single dose): 5.6 L

COc1nc(-c2cc(C)c(N[C@@H](C)c3cc(F)cc(F)c3)nn2)ccc1-n1cnc(C)c1
Vd (male CD-1 mouse; intravenous; 1 mg/kg; single dose): 2.1 L/kg

C=CC(=O)N1CC2CC(n3nc(-c4ccc(C(=O)Nc5ccccn5)cc4)c4c(N)ncnc43)CC2C1 (centres unmarked)
Vd (male BALB/c mouse; intravenous; 1 mg/kg): 0.67 L/kg

CCc1cc(OC)c2nccc(N3CCc4c(cc(Cn5ccnc5)cc4-c4cn(C)nc4C(F)(F)F)C3=O)c2c1
Vd (male CD-1 mouse; intravenous; 3 mg/kg): 0.7 L/kg

CN1CCC(c2ccccc2CC(C)(C)Nc2nc(N3CCOCC3)nc(-n3c(C(F)F)nc4ccccc43)n2)CC1
Vd (mouse; intravenous; 10 mg/kg; single dose): 5.61 L/kg

COc1ccc2nccc(N3CCc4c(cc(Cn5ccnc5)cc4-c4cn(C)nc4C(F)(F)F)C3=O)c2c1
Vd (male CD-1 mouse; intravenous; 3 mg/kg): 1 L/kg

CC[C@H](C)[C@@H]1NC(=O)[C@@](C)(NC(=O)[C@H](CCCNC(=N)N)NC(=O)[C@H](CC(C)C)NC(=O)[C@@H](NC(=O)[C@H](CCC(N)=O)NC(=O)[C@H](CC(C)C)NC(C)=O)[C@@H](C)O)CCCC=CCCC[C@@](C)(C(=O)N[C@@H](CC(C)C)C(=O)N[C@@H](Cc2ccc3ccccc3c2)C(N)=O)NC(=O)[C@H](CCCNC(=N)N)NC(=O)[C@H](CCC(N)=O)NC1=O
Vd (male BALB/c mouse; intravenous; 10 mg/kg): 0.0788 L/kg
